Data set [1] has as its system Staphylococcus aureus. As to the kind of experiment: Growth inhibition of Staphylococcus aureus USA300 at 16 uM after 20 hrs. The data set is classed as organism-based. The method in brief: (§1)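 USA300 was grown in TSB at 37 °C with shaking at 250 rpm. Growth was followed in the presence of compound for 8 h and for 20 h, in triplicate.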
Data set [2] deals with Staphylococcus aureus. Kind of data set: Growth inhibition of Staphylococcus aureus USA300 at 64 uM after 20 hrs. The data set is classed as organism-based. The method in brief: as §1
Data set [3] deals with Staphylococcus aureus subsp. aureus USA300. As to the kind of experiment: Inhibition of Staphylococcus aureus USA300 SaeRS assessed as reduction in alpha-hemolysin gene expression at 8 uM after 6 hrs by qRT-PCR analysis. On the technique in general: In qPCR the cycle at which signal appears reflects the starting amount.
The test system is the same in data set [4]. Kind of data set: Inhibition of Staphylococcus aureus USA300 SaeRS assessed as reduction in aureolysin gene expression at 8 uM after 6 hrs by qRT-PCR analysis.
Data set [5] shares this test system. As to the kind of experiment: Inhibition of Staphylococcus aureus USA300 SaeRS assessed as reduction in gamma-hemolysin gene expression at 8 uM after 6 hrs by qRT-PCR analysis.
The test system is the same in data set [6]. As to the kind of experiment: Inhibition of Staphylococcus aureus USA300 SaeRS assessed as reduction in staphylokinase gene expression at 8 uM after 6 hrs by qRT-PCR analysis. The gist of the method: (§2)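 S. aureus cultures were treated with compound for 6 h. Total RNA was stabilised and purified with enzymatic disruption, then reverse-transcribed with random hexamers. qRT-PCR used an intercalating dye, with transcripts normalised to 16S rRNA, in triplicate.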

For data set [7], the system named is Staphylococcus aureus. Kind of data set: Reduction in Staphylococcus aureus USA300 sarA gene expression at 8 uM after 6 hrs by qRT-PCR analysis. It is filed as functional. The method in brief:
as §2

Data set [8] relates to HeLa. As to the kind of experiment: Cytotoxicity against human HeLa cells assessed as reduction in cell viability at 8 uM after 72 hrs by fluorescein diacetate/propidium iodide double staining based confocal microscopy.
Data set [9] deals with HeLa. As to the kind of experiment: Cytotoxicity against human HeLa cells assessed as reduction in cell viability at >IC50 concentration after 72 hrs by fluorescein diacetate/propidium iodide double staining based confocal microscopy.
In data set [10] the test system is Staphylococcus aureus. Kind of data set: Antivirulence activity in Staphylococcus aureus USA300-infected Galleria mellonella larvae model injected at every 12 h interval for 72 hrs. The data set is classed as functional, organism-based. The gist of the method:
(§3)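 G. mellonella larvae, 10 per group, were each injected with 20 µl of USA300 inoculum (5x10^6 cfu) into the lower left proleg and held at 37 °C in the dark without food. Treatment was given after infection and repeated every 12 h over 72 h, at doses up to 4.085 or 4.262 mg/kg body weight. Survival was scored daily along with activity, silk production and melanization.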

The test system of data set [11] is Staphylococcus aureus. Kind of data set: Antivirulence activity in Staphylococcus aureus USA300-infected Galleria mellonella larvae model assessed as larvae survival at 4.1 mg/kg injected at 2 hrs post infection at every 12 hr interval for 72 hrs (reference value: 20%). The data set is classed as functional. The gist of the method:
as §3

The subject of data set [12] is Staphylococcus aureus. Kind of data set: Antibacterial activity against Staphylococcus aureus USA300 assessed as log reduction in bacterial burden after 72 hrs. It is filed as functional, organism-based. The method in brief: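 Galleria mellonella larvae (10 per group) injected in the lower left proleg with 5x10^6 cfu USA300 in 20 µl, held at 37 °C in the dark; treatment began 2 h post infection and was re-injected every 12 h for 72 h. Haemolymph was plated on blood agar to count S. aureus burden at 72 h.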

The target of data set [13] is T1, Histidine protein kinase SaeS (Staphylococcus aureus (strain NCTC 8325)) (UniProt Q2G2U1).
T1 sequence (whole entry): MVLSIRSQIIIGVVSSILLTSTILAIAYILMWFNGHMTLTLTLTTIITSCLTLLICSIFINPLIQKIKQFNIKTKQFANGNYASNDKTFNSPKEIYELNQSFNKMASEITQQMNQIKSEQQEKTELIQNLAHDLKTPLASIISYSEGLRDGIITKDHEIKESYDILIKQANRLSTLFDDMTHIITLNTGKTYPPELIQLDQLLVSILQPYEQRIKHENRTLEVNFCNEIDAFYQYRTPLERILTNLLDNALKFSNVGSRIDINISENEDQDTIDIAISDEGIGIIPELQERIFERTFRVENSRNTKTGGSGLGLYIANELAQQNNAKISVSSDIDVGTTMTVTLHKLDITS
As to the kind of experiment: Inhibition of phosphotransfer reaction from recombinant Staphylococcus aureus phosphorylated His6-tagged SaeS kinase domain to Staphylococcus aureus SaeR expressed in Escherichia coli BL21(DE3) at 0.2 mM after 60 mins by coomassie-brilliant blue staining based SDS PAGE/autoradiographic analysis.

Data set [14] relates to Staphylococcus aureus subsp. aureus USA300. As to the kind of experiment: Inhibition of Staphylococcus aureus USA300 GFP-fused SaeRS at 20 uM after 8 hrs by fluorescence-based assay. The gist of the method:
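Reporter strain S. aureus carrying a P_hlam-gfp fusion (kept on chloramphenicol 5 µg/ml) was grown in TSB to OD600 = 1 and diluted to 5x10^5 cells/ml with compound; DMSO served as blank. Cultures were shaken at 37 °C for 8 h, then GFP (ex 485/em 515 nm) and OD600 were read.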

Data set [15] has as its system Staphylococcus aureus. As to the kind of experiment: Growth inhibition of Staphylococcus aureus USA300 up to 64 uM after 8 to 20 hrs. The data set is classed as organism-based. The gist of the method: as §1
For data set [16], the system named is Staphylococcus aureus subsp. aureus USA300. Kind of data set: Inhibition of Staphylococcus aureus USA300 SaeRS assessed as reduction in alpha-hemolysin gene expression at 10 uM after 6 hrs by qRT-PCR analysis.
Data set [17] has the same test system. As to the kind of experiment: Inhibition of Staphylococcus aureus USA300 SaeRS assessed as reduction in aureolysin gene expression at 10 uM after 6 hrs by qRT-PCR analysis.
The test system is the same in data set [18]. As to the kind of experiment: Inhibition of Staphylococcus aureus USA300 SaeRS assessed as reduction in gamma-hemolysin gene expression at 10 uM after 6 hrs by qRT-PCR analysis.
The test system is the same in data set [19]. Kind of data set: Inhibition of Staphylococcus aureus USA300 SaeRS assessed as reduction in staphylokinase gene expression at 10 uM after 6 hrs by qRT-PCR analysis. The method in brief:
as §2

Data set [20] concerns Staphylococcus aureus. As to the kind of experiment: Reduction in Staphylococcus aureus USA300 sarA gene expression at 10 uM after 6 hrs by qRT-PCR analysis. It is filed as functional. The method in brief:
as §2

The test system of data set [21] is Staphylococcus aureus. As to the kind of experiment: Antivirulence activity in Staphylococcus aureus USA300-infected Galleria mellonella larvae model assessed as larvae survival at 4.3 mg/kg injected at 2 hrs post infection at every 12 hr interval for 72 hrs (reference value: 20%). The data set is classed as functional. The method in brief: as §3
Data set [22] deals with T1, Histidine protein kinase SaeS (Staphylococcus aureus (strain NCTC 8325)). As to the kind of experiment: Binding affinity to Staphylococcus aureus MBP-fused SaeS by STD-NMR spectrophotometry. The method in brief: (§4)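 Saturation transfer difference 1D NMR with ligand fixed at 1.0 mM, prepared from a stock in deuterated DMSO. Protein was either 30 µM minimal SaeS kinase domain fused to maltose binding protein (MBP-SaeS) or 0.1 mM minimal kinase domain, dialysed into NMR buffer beforehand.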

The target is the same in data set [23]. Kind of data set: Inhibition of phosphotransfer reaction from recombinant Staphylococcus aureus phosphorylated His6-tagged SaeS kinase domain to Staphylococcus aureus SaeR expressed in Escherichia coli BL21(DE3) at 0.2 to 1 mM after 60 mins by coomassie-brilliant blue staining based SDS PAGE/autoradiographic analysis.
For data set [24] the target is unchanged. As to the kind of experiment: Binding affinity to Staphylococcus aureus SaeS assessed as T2-rerelaxation time of compound peak at 1 mM by 1D CPMG method. The gist of the method: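 Transverse-relaxation-filtered 1D NMR using a CPMG pulse train. Ligand fixed at 1.0 mM, from a stock in deuterated DMSO; minimal SaeS kinase domain at 0.1 mM, dialysed into NMR buffer.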

Data set [25] has the same target. As to the kind of experiment: Binding affinity to Staphylococcus aureus SaeS kinase domain at 1 mM by 1D-NMR analysis. The gist of the method:
as §4

The structures appear in SMILES notation. Calls of active or inactive are those of the source. The calls are words filed in the database; no cut-off is given here.

With `C=C(C)C(O)CC/C(C)=C/Cc1c(O)ccc(C(=O)/C=C/c2ccc(O)cc2)c1O` (centres undefined) [XANTHOANGELOL B], the “growth inhibition (GI)” value in the data set with Staphylococcus aureus [1] and with Staphylococcus aureus [2] was “Toxic” in each case. The inhibition entry in [3], in [4], in data set [5] and in data set [6] was “Active” each time. Further, in the data set with Staphylococcus aureus [7], the outcome was inactive. The Activity entry with HeLa [8] was “Non-Toxic”; in the data set with HeLa [9], “Non-Toxic”; in the data set with Staphylococcus aureus [10], “Dose-dependent effect”; in the data set on Staphylococcus aureus [12], “Dose-dependent effect”. In the data set with Staphylococcus aureus [11], the survival at 4.1 mg/kg came out at 100%. In data set [13], the inhibition entry is “inactive”.
In the case of `C=CCc1c(O)ccc(C(C)=O)c1O`, the inhibition result in data set [14] was “inactive”.
Take `C=CCc1c(O)ccc(C(=O)/C=C/c2ccc(O)cc2)c1O`: the inhibition result in data set [14] is “inactive”.
Turning to `CC(C)=CCC/C(C)=C/Cc1c(O)ccc(C(=O)/C=C/c2ccc(O)cc2)c1O`, the inhibition result in data set [14] was “inactive”.
Regarding `COc1ccc(C(=O)/C=C/c2ccc(O)cc2)c(O)c1C/C=C(\C)CCC=C(C)C`, the inhibition entry in data set [14] is “inactive”.
In the case of `C=C(C)CCC=C(C)C`, the inhibition result in [14] is “inactive”.
As for `C=C(C)C(O)CC/C(C)=C/Cc1c(O)ccc(C(=O)CC(O)c2ccc(O)cc2)c1O` (centres undefined), the “growth inhibition (GI)” value with Staphylococcus aureus [15] was “Non-Toxic”. Besides, the inhibition result in data set [16], in data set [17], in data set [18] and in [19] was “Active” each time. In addition, the result in the data set on Staphylococcus aureus [20] was inactive. The Activity entry with HeLa [8] was “Non-Toxic”; in the data set on HeLa [9], “Non-Toxic”; in the data set on Staphylococcus aureus [10], “Dose-dependent effect”; in the data set with Staphylococcus aureus [12], “Dose-dependent effect”. Also, the survival at 4.3 mg/kg in the data set on Staphylococcus aureus [21] is 100%. The outcome in [22], in [24] and in [25] was Active. Besides, the inhibition entry in data set [23] was “inactive”.
For the compound `O=C(/C=C/c1ccc(O)cc1)c1ccc(O)cc1O`, the inhibition entry in data set [14] is “inactive”.

Values taken from ChEMBL document CHEMBL4266038, “Total Synthesis of Xanthoangelol B and Its Various Fragments: Toward Inhibition of Virulence Factor Production of Staphylococcus aureus” (J Med Chem, 2018).
